Experiment [1] relates to Staphylococcus aureus. The experiment is described as follows: Antimicrobial activity against Staphylococcus aureus IFO 3060 at 200 ug/disc after 24 hrs. To be noted: IFO 3060, 24 h, read-out: IZ. Format: functional.
Experiment [2] deals with Bacillus subtilis. The experiment can be described thus: Antimicrobial activity against Bacillus subtilis IFO 3007 at 200 ug/disc after 24 hrs. To be noted: IFO 3007, 24 h, read-out: IZ. Format: functional.
Experiment [3] relates to Escherichia coli. The experiment is described as follows: Antimicrobial activity against Escherichia coli IFO 3301 at 200 ug/disc after 24 hrs. It counts as functional. To be noted: IFO 3301, 24 h, read-out: IZ.
The test system of experiment [4] is Pseudomonas aeruginosa. The experiment is described as follows: Antimicrobial activity against Pseudomonas aeruginosa IFO 3448 at 200 ug/disc. Format: functional. To be noted: read-out: IZ.
In experiment [5] the test system is Candida albicans. The experiment is described as follows: Antimicrobial activity against Candida albicans IFO 0583 at 200 ug/disc after 48 hrs. Format: functional. Particulars: IFO 0583, 48 h, read-out: IZ.
The subject of experiment [6] is Rattus norvegicus. The experiment is described as follows: Antiinflammatory effect on carrageenan-induced paw oedema Sprague-Dawley rat assessed as reduction of paw oedema at 20 mg/kg, ip. Details: scale not given: the % may be the effect or the level left. It counts as functional. Particulars: route intraperitoneal. Summed up: (§1)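 Rats in groups of five, acclimatised two days, given compound (20, 40, 60 mg/kg) or indomethacin (10 mg/kg) i.p. as suspension in 1 ml 0.5% aqueous carboxymethyl cellulose 1 h before 0.1 ml 1% carrageenin in saline into right hind plantar tissue; left paw got saline. Paw volume by water plethysmometer at 4 h; % protection vs vehicle control; mean ± S.E.M., Student's t test.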
In general terms: Carrageenan injected into the paw causes an acute inflammation.

Experiment [7] concerns Rattus norvegicus. The experiment can be described thus: Antiinflammatory effect on carrageenan-induced paw oedema Sprague-Dawley rat assessed as reduction of paw oedema at 40 mg/kg, ip. Particulars: route intraperitoneal. Format: functional. More on the design: scale not given: the % may be the effect or the level left. Summed up:
as §1

Experiment [8] has as its system Rattus norvegicus. The experiment can be described thus: Antiinflammatory effect on carrageenan-induced paw oedema Sprague-Dawley rat assessed as reduction of paw oedema at 60 mg/kg, ip. To be noted: route intraperitoneal. It counts as functional. Details: scale not given: the % may be the effect or the level left. In a few lines:
as §1

Experiment [9] concerns Bacillus subtilis. The experiment can be described thus: Antimicrobial activity against Bacillus subtilis IFO 3007 after 24 hrs. Format: functional. Particulars: IFO 3007, 24 h.
Experiment [10] deals with Candida albicans. The experiment can be described thus: Antimicrobial activity against Candida albicans IFO 0583 after 48 hrs. Format: functional. To be noted: IFO 0583, 48 h.
Experiment [11] has as its system Staphylococcus aureus. The experiment can be described thus: Antimicrobial activity against Staphylococcus aureus IFO 3060 after 24 hrs. Format: functional. To be noted: IFO 3060, 24 h.
In experiment [12] the test system is Escherichia coli. The experiment is described as follows: Antimicrobial activity against Escherichia coli IFO 3301 after 24 hrs. It counts as functional. Particulars: IFO 3301, 24 h.
Experiment [13] deals with Staphylococcus aureus. The experiment is described as follows: Antimicrobial activity against Staphylococcus aureus IFO 3060 at 100 ug/disc after 24 hrs. To be noted: IFO 3060, 24 h, read-out: IZ. Format: functional.
Experiment [14] concerns Bacillus subtilis. The experiment is described as follows: Antimicrobial activity against Bacillus subtilis IFO 3007 at 100 ug/disc after 24 hrs. Format: functional. To be noted: IFO 3007, 24 h, read-out: IZ.
Experiment [15] concerns Escherichia coli. The experiment is described as follows: Antimicrobial activity against Escherichia coli IFO 3301 at 100 ug/disc after 24 hrs. To be noted: IFO 3301, 24 h, read-out: IZ. Format: functional.
In experiment [16] the test system is Pseudomonas aeruginosa. The experiment can be described thus: Antimicrobial activity against Pseudomonas aeruginosa IFO 3448 at 100 ug/disc. To be noted: read-out: IZ. Format: functional.
The test system of experiment [17] is Pseudomonas aeruginosa. The experiment can be described thus: microbe, parasite or virus in culture. To be noted: IFO 3448.
Experiment [18] relates to Candida albicans. The experiment can be described thus: Antimicrobial activity against Candida albicans IFO 0583 at 100 ug/disc after 48 hrs. It counts as functional. To be noted: IFO 0583, 48 h, read-out: IZ.
Experiment [19] relates to Rattus norvegicus. The experiment can be described thus: Antiinflammatory effect on carrageenan-induced paw oedema Sprague-Dawley rat assessed as reduction of paw oedema at 10 mg/kg, ip. Format: functional. More on the design: scale not given: the % may be the effect or the level left. To be noted: route intraperitoneal. Summed up:
as §1

Values after ≈ are worked out from the molar mass of the structure shown.

Regarding `c1csc(-c2nnc(C34CC5CC(CC(C5)C3)C4)o2)c1`, the zone of inhibition at 200 µg/disc came to 14 mm in the experiment on Staphylococcus aureus [1]; 18 mm in the experiment with Bacillus subtilis [2]; 11 mm in the experiment on Escherichia coli [3]; 12 mm in the experiment on Pseudomonas aeruginosa [4]; 16 mm in the experiment on Candida albicans [5]. Moreover, the Activity was found to be 35.95% in the experiment on Rattus norvegicus [6], 49.77% in the experiment with Rattus norvegicus [7] and 63.72% in the experiment with Rattus norvegicus [8]. In addition, the MIC in the experiment on Bacillus subtilis [9] and in the experiment on Candida albicans [10] was 2 µg/mL (≈ 6.98 µM) in each case.

Take `O=C(NNC(=S)NC12CC3CC(CC(C3)C1)C2)c1ccc([N+](=O)[O-])cc1`: the zone of inhibition at 200 µg/disc in the experiment on Staphylococcus aureus [1] is 20 mm; in the experiment with Bacillus subtilis [2], 24 mm; with Escherichia coli [3] it was 19 mm; in the experiment with Pseudomonas aeruginosa [4], 15 mm; in the experiment with Candida albicans [5], less than 10 mm. Further, the Activity in the experiment with Rattus norvegicus [6] came to 0.76%. The MIC against Staphylococcus aureus [11] turned out to be 1 µg/mL (≈ 2.67 µM); in the experiment with Bacillus subtilis [9], 0.5 µg/mL (≈ 1.34 µM); with Escherichia coli [12], 2 µg/mL (≈ 5.34 µM).

Regarding `O=[N+]([O-])c1ccc(-c2nnc(NC34CC5CC(CC(C5)C3)C4)s2)cc1`, the zone of inhibition at 200 µg/disc in the experiment on Staphylococcus aureus [1] is 16 mm; with Bacillus subtilis [2] it was 18 mm; in the experiment on Escherichia coli [3], 17 mm; with Pseudomonas aeruginosa [4], 12 mm; in the experiment with Candida albicans [5], less than 10 mm. The results for the Activity with Rattus norvegicus [6], with Rattus norvegicus [7] and with Rattus norvegicus [8] were 9.11%, 10.1% and 10.74%, respectively. Also, the MIC was determined as 2 µg/mL (≈ 5.61 µM) against Staphylococcus aureus [11], 2 µg/mL (≈ 5.61 µM) against Bacillus subtilis [9] and 1 µg/mL (≈ 2.81 µM) against Escherichia coli [12].

`O=C(NNC(=S)NC12CC3CC(CC(C3)C1)C2)c1ccccc1`: the zone of inhibition at 200 µg/disc was less than 10 mm in the experiment with Staphylococcus aureus [1]; 22 mm in the experiment with Bacillus subtilis [2]; 16 mm with Escherichia coli [3]; less than 10 mm in the experiment with Pseudomonas aeruginosa [4]; less than 10 mm in the experiment on Candida albicans [5]. In addition, the Activity in the experiment on Rattus norvegicus [6] is reported as 2.32%; in the experiment on Rattus norvegicus [7], 1.8%. Moreover, the MIC with Bacillus subtilis [9] worked out at 1 µg/mL (≈ 3.04 µM); in the experiment with Escherichia coli [12], 4 µg/mL (≈ 12.1 µM).

On to `CC1(C)S[C@@H]2[C@H](NC(=O)[C@H](N)c3ccccc3)C(=O)N2[C@H]1C(=O)O` [AMPICILLIN], for which the zone of inhibition at 100 µg/disc in the experiment on Staphylococcus aureus [13] was determined as 19 mm; in the experiment with Bacillus subtilis [14], 18 mm; with Escherichia coli [15] it was 16 mm; in the experiment on Pseudomonas aeruginosa [16], 15 mm. The values for the MIC in the experiment on Staphylococcus aureus [11], with Bacillus subtilis [9] and in the experiment with Pseudomonas aeruginosa [17] were 1 µg/mL (≈ 2.86 µM), 0.5 µg/mL (≈ 1.43 µM) and 2 µg/mL (≈ 5.72 µM), respectively.

Turning to `Clc1ccccc1C(c1ccccc1)(c1ccccc1)n1ccnc1` [CLOTRIMAZOLE], in the experiment with Candida albicans [18], the zone of inhibition at 100 µg/disc was found to be 21 mm. Further, the MIC with Candida albicans [10] came to 2 µg/mL (≈ 5.8 µM).

As for `COc1ccc2c(c1)c(CC(=O)O)c(C)n2C(=O)c1ccc(Cl)cc1` [INDOMETHACIN], in the experiment with Rattus norvegicus [19], the Activity is 60.4%.

The values are drawn from ChEMBL document CHEMBL1142888, “Synthesis, antimicrobial, and anti-inflammatory activities of novel 2-(1-adamantyl)-5-substituted-1,3,4-oxadiazoles and 2-(1-adamantylamino)-5-substituted-1,3,4-thiadiazoles” (2007).
